The record followed here is ChEMBL document CHEMBL1149757, “Synthesis and antimalarial activity of new analogues of amodiaquine” (Eur J Med Chem, 2008).

Data set [1] relates to Plasmodium falciparum. Nature of the data set: Antimalarial activity against chloroquine-resistant Plasmodium falciparum K1 after 24 hrs by semiautomated micro dilution assay. The settings on record: K1, 24 h. It counts as functional, organism-based. The procedure, abridged: (§1)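 Asynchronous P. falciparum cultures on human erythrocytes (0.5% parasitaemia, 1% final haematocrit) were exposed to serially diluted drug for 24 h at 37 °C. [³H]hypoxanthine was then added for a further 24 h. Cells were freeze-thawed, harvested onto glass-fibre filters and scintillation-counted against a drug-free control on the same plate. IC50 was read from concentration-response curves (mean ± SD, independent experiments). DMSO was ≤0.1%.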

The nature of data set [2]: Cytotoxicity against human […] cells after 7 days by MTT assay. Format: cell-based. The procedure, abridged:
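MRC-5 human embryonic lung cells seeded at 5000 per well. After 24 h, cells were washed and given two-fold drug dilutions (32 to 1.6) in RPMI + 5% FCS, with final DMSO below 0.5%. Incubated 7 days at 37 °C in 5% CO₂. MTT read-out as % reduction of 540 nm absorbance versus untreated cultures. CC50 from two experiments.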

In data set [3] the test system is Plasmodium falciparum. Nature of the data set: Antimalarial activity against chloroquine-resistant Plasmodium falciparum FcB1R after 24 hrs by semiautomated micro dilution assay. Format: functional, organism-based. The procedure, abridged: as §1
Data set [4] concerns Plasmodium falciparum. Nature of the data set: Antimalarial activity against chloroquine-sensitive Plasmodium falciparum Thai after 24 hrs by semiautomated micro dilution assay.
Data set [5] can be described thus: Selectivity index, ratio of CC50 for human MRC5 cells to IC50 for Plasmodium falciparum K1. It counts as functional. The procedure, abridged: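 Ratio of MRC-5 CC50 to P. falciparum K1 IC50. CC50: 7-day MTT assay at 540 nm, from two experiments. IC50: asynchronous cultures (0.5% parasitaemia, 1% haematocrit) exposed to drug for 24 h at 37 °C, then [³H]hypoxanthine added for a further 24 h. Incorporation compared with drug-free controls; mean of independent experiments.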

In data set [6] the test system is Plasmodium berghei. Nature of the data set: Antimalarial activity as increased MST in Plasmodium berghei ANKA 65 infected Swiss CD1 at 10 mg/kg initial oral followed by intraperitoneal dose after 4 days. Format: functional, organism-based. Details: dose 10 mg/kg.
A short description of data set [7]: Inhibition of haem polymerization after 24 hrs. Format: functional. The procedure, abridged:
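Lipid-induced β-hematin formation: hemin in 25 mM NaOH mixed with a 1-monooleoylglycerol suspension in 90 mM sodium acetate, pH 5. Drug added from DMSO stock; controls received equal DMSO. Incubated 24 h at 37 °C, in duplicate. Samples centrifuged at 4 °C, and the pellet washed repeatedly with 10 mM sodium phosphate pH 7.4 containing 2.5% SDS.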

In data set [8] the test system is Plasmodium berghei. Nature of the data set: Antimalarial activity in Plasmodium berghei ANKA 65 infected Swiss CD1 mice (Mus musculus) as reduced parasitaemia at 10 mg/kg initial oral dose and further intraperitoneal dose after 4 days. Format: functional. Further details: scale not given: the % may be the effect or the level left.
Data set [9] deals with Plasmodium berghei. Nature of the data set: Antimalarial activity as increased MST in Plasmodium berghei ANKA 65 infected Swiss CD1 mice (Mus musculus) at 40 mg/kg initial oral followed by intraperitoneal dose after 4 days. Details: dose 40 mg/kg. Format: functional, organism-based. An outline of the steps: (§2)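 P. berghei ANKA 65 in 4-week-old female Swiss CD-1 mice (20–25 g), infected ip with about 10⁷ parasitized erythrocytes from a donor. Treatment at 40 mg/kg in 100% DMSO: first dose oral at infection, then ip on the following four days. Three mice per group, with three DMSO-dosed infected controls. Parasite reduction read on day 4; survival compared with untreated controls.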

Data set [10] concerns Plasmodium berghei. Nature of the data set: Antimalarial activity as reduced parasitaemia in Plasmodium berghei ANKA 65 infected Swiss CD1 mice (Mus musculus) at 20 mg/kg initial oral followed by intraperitoneal dose after 4 days. Format: functional. Details: scale not given: the % may be the effect or the level left.
In data set [11] the test system is Plasmodium berghei. Kind of data set: Antimalarial activity as increased MST in Plasmodium berghei ANKA 65 infected Swiss CD1 mice (Mus musculus) at 20 mg/kg initial oral followed by intraperitoneal dose after 4 days. Format: functional.
Data set [12] deals with Plasmodium berghei. Nature of the data set: Antimalarial activity as reduced parasitaemia in Plasmodium berghei ANKA 65 infected Swiss CD1 mice (Mus musculus) at 40 mg/kg initial oral followed by intraperitoneal dose after 4 days. Format: functional. Details: scale not given: the % may be the effect or the level left. An outline of the steps:
as §2

Molecules are shown by their SMILES. The source made the active and inactive calls. The calls are words filed in the database; no cut-off is given here.

As to `CCN(CC)Cc1cccc(Nc2ccnc3cc(Cl)ccc23)c1O`, the figures for the IC50 in [1], in [3] and in [4] were 262 nM, 95.2 nM and 104 nM, respectively. Further, the half-maximal cytotoxic concentration (CC50) at 168 h in data set [2] was above 25000 nM. In addition, the “Ratio CC50/IC50” value in data set [5] is above 95.
For the compound `CCN(CC)CCCC(C)Nc1ccnc2cc(Cl)ccc12` (stereo not drawn) [CHLOROQUINE], the result in [6] was Active. This compound also showed an IC50 in [7] of 70000 nM. The compound further yielded a CC50 at 168 h in data set [2] above 32000 nM. The Activity in data set [8] is 100%.
Consider `CCN(CC)Cc1cc(N)cc(Nc2ccnc3cc(Cl)ccc23)c1`, for which the IC50 in [1] was 32.3 nM; in data set [7], 153000 nM; in data set [3] it was 18.1 nM; in [4], 16.3 nM. Moreover, the outcome in [9] was Active. Moreover, the values for the Activity in data set [10], in [11] and in [12] were 96%, 63% and 100%, respectively. This compound also displayed a cytotoxic concentration (CC50) at 168 h in data set [2] above 25000 nM. Further, the Ratio CC50/IC50 in data set [5] is 774.
With `CCN(CC)Cc1ccc(Nc2ccnc3cc(Cl)ccc23)cc1O` [ISOQUINE], the 50% inhibitory concentration (IC50) stood at 7.3 nM in data set [1], 5.4 nM in [3] and 4.3 nM in [4]. The same compound had a CC50 at 168 h in data set [2] of 8000 nM. In addition, the “Ratio CC50/IC50” value in data set [5] is 1096.
With `CCN(CC)Cc1cc(Nc2ccnc3cc(Cl)ccc23)ccc1O.Cl`, the outcome in data set [6] was Active. The same compound returned a 50% inhibitory concentration (IC50) in data set [7] of 48000 nM. In [2], the 50% cytotoxic concentration (CC50) at 168 h was found to be 12000 nM. This compound also yielded an Activity in data set [8] of 100%. In addition, the “Ratio CC50/IC50” value in data set [5] worked out at 1276.
As to `CCN(CC)Cc1ccc(O)c(Nc2ccnc3cc(Cl)ccc23)c1`, the concentration for half-maximal inhibition (IC50) in data set [1] was 32.6 nM; in [4] it was 15.2 nM. This compound gave a CC50 at 168 h in data set [2] of 19000 nM. In addition, the “Ratio CC50/IC50” value in data set [5] was 583.
With `CCN(CC)Cc1cc(NCCN2CCCCC2)cc(Nc2ccnc3cc(Cl)ccc23)c1`, the IC50 in data set [1] was found to be 26.5 nM; in data set [3], 19.1 nM; in data set [4], 15.6 nM. In data set [2], this compound yielded a CC50 at 168 h of 4000 nM. Besides, the “Ratio CC50/IC50” value in [5] stood at 152.
In the same order, the values of `CCN(CC)Cc1cccc(Nc2ccnc3cc(Cl)ccc23)c1` are 17.1 nM, 15.8 nM, 13.2 nM, 12500 nM and 731.
On to `CCN(CC)Cc1cc(O)cc(Nc2ccnc3cc(Cl)ccc23)c1`, for which the IC50 worked out at 42.8 nM in [1], 35.2 nM in [3] and 25.3 nM in data set [4]. This compound displayed a half-maximal cytotoxic concentration (CC50) at 168 h in [2] above 25000 nM. Moreover, the “Ratio CC50/IC50” value in data set [5] is recorded as above 584.
